Experiment [1] has as its system A549. The experiment is described as follows: Antiproliferative activity against human A549 cells after 48 hrs by MTT assay. In kind it is functional, cell-based. Conditions: for IC50: A549, 48 h. An outline of the steps: (§1)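 Cells grown 1×10⁴/well for 48 h to about 75% confluence. Medium then replaced with fresh medium containing serially diluted compounds, followed by a further 48 h. MTT added for 4 h at 37 °C and formazan dissolved in DMSO for 10 min. OD read at 620 nm. IC50 taken from the viability–concentration survival curve. Three independent experiments, each in triplicate.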
(Formazan colour is commonly taken as a measure of viable cells.)

Experiment [2] relates to MCF7. The experiment is described as follows: Antiproliferative activity against human MCF7 cells after 48 hrs by MTT assay. The note with it: for IC50: MCF7, 48 h. In kind it is functional, cell-based. The essentials: as §1
Experiment [3] has as its system MCF7. The experiment can be described thus: Induction of apoptosis in human MCF7 cells assessed as cell shrinkage after 24 hrs by brightfield inverted light microscopic analysis. The class given is functional, cell-based.
Experiment [4] concerns A549. The experiment is described as follows: Induction of apoptosis in human A549 cells by acridine orange/ethidium bromide staining-based fluorescence microscopic analysis. The class given is functional, cell-based. The essentials:
(§2)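 Treated cells collected and washed in PBS (pH 7.2). Stained with a 1:1 AO/EtBr mixture (each dye […] in water) and held 2 min. Washed twice in PBS and viewed by fluorescence microscopy at 400× with 480 nm excitation. Green intact-membrane cells distinguished from orange/red membrane-damaged cells.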

Experiment [5] concerns MCF7. The experiment is described as follows: Induction of apoptosis in human MCF7 cells by acridine orange/ethidium bromide staining-based fluorescence microscopic analysis. In kind it is functional, cell-based. The essentials: as §2
Experiment [6] concerns A549. The experiment can be described thus: Induction of apoptosis in human A549 cells assessed as formation of floating cells after 24 hrs by brightfield inverted light microscopic analysis. The class given is functional, cell-based.
Experiment [7] deals with MCF7. The experiment can be described thus: Induction of apoptosis in human MCF7 cells assessed as chromatin condensation after 24 hrs by DAPI staining-based fluorescence microscopic analysis. The class given is functional, cell-based. The essentials: (§3)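 Cells plated on glass coverslips and treated for 24 h, then fixed. Permeabilised with 0.2% Triton X-100 for 10 min at room temperature. DAPI applied for 3 min under a coverslip. Nuclei inspected by fluorescence microscopy for condensed chromatin and fragmentation, against untreated cells.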

The subject of experiment [8] is A549. The experiment can be described thus: Induction of apoptosis in human A549 cells assessed as cell shrinkage after 24 hrs by brightfield inverted light microscopic analysis. The class given is functional, cell-based.
In experiment [9] the test system is A549. The experiment is described as follows: Induction of apoptosis in human A549 cells assessed as membrane blebbing after 24 hrs by brightfield inverted light microscopic analysis. The class given is functional, cell-based.
In experiment [10] the test system is MCF7. The experiment can be described thus: Induction of apoptosis in human MCF7 cells assessed as nuclear condensation by acridine orange/ethidium bromide staining-based fluorescence microscopic analysis. The class given is functional, cell-based. The essentials: as §2
For experiment [11], the system named is MCF7. The experiment is described as follows: Induction of apoptosis in human MCF7 cells assessed as damaged cell membranes by acridine orange/ethidium bromide staining-based fluorescence microscopic analysis. The class given is functional. The essentials: as §2
Experiment [12] concerns MCF7. The experiment is described as follows: Induction of apoptosis in human MCF7 cells assessed as membrane blebbing after 24 hrs by brightfield inverted light microscopic analysis. In kind it is functional, cell-based.
Experiment [13] deals with A549. The experiment is described as follows: Induction of apoptosis in human A549 cells assessed as nuclear fragmentation after 24 hrs by DAPI staining-based fluorescence microscopic analysis. The class given is functional, cell-based. An outline of the steps:
as §3

Experiment [14] deals with MCF7. The experiment is described as follows: Induction of apoptosis in human MCF7 cells assessed as nuclear fragmentation after 24 hrs by DAPI staining-based fluorescence microscopic analysis. The class given is functional, cell-based. An outline of the steps:
as §3

Experiment [15] deals with MCF7. The experiment can be described thus: Induction of apoptosis in human MCF7 cells assessed as formation of floating cells after 24 hrs by brightfield inverted light microscopic analysis. The class given is functional, cell-based.

Molecules are shown by their SMILES. Active and inactive are the calls of the source. The calls are words filed in the database; no cut-off is given here.

One may read the IC50 as the concentration that inhibits the measured activity by half. High values mean lower potency, low ones higher potency. On to `COc1ccc([C@H]2[C@@H](c3ccccc3)N[C@@]3(C(=O)Nc4ccccc43)[C@]23CCc2c([nH]c4ccccc24)C3=O)cc1`, for which, in the experiment with A549 [1], the Activity entry was “Dose-dependent effect” and inhibition was half-maximal at 21 µM (IC50). Further, in the experiment on MCF7 [2], the Activity entry is “Dose-dependent effect” and it took 17 µM to reach half-maximal inhibition (IC50).
Take `O=C1Nc2ccccc2[C@]12N[C@H](c1ccccc1)[C@H](c1ccccc1)[C@@]21CCc2c([nH]c3ccc(Cl)cc23)C1=O`: the result in the experiment on MCF7 [3], in the experiment with A549 [4], with MCF7 [5], in the experiment with A549 [6], in the experiment with A549 [8] and in the experiment with A549 [9] was inactive. Also, the result with MCF7 [10], in the experiment with MCF7 [11], in the experiment with MCF7 [12], with A549 [13] and in the experiment on MCF7 [15] was inactive. Further, the Activity result in the experiment on A549 [1] and in the experiment with MCF7 [2] was “Dose-dependent effect” each time. The IC50 in the experiment on A549 [1] was 15 µM; with MCF7 [2] it was 18 µM. In addition, the outcome with MCF7 [7] and in the experiment on MCF7 [14] was Active.
Turning to `COc1ccc([C@H]2[C@@H](c3ccccc3)N[C@@]3(C(=O)Nc4ccccc43)[C@]23CCc2c([nH]c4ccc(Cl)cc24)C3=O)cc1`, the outcome in the experiment with MCF7 [3], in the experiment on A549 [4], with MCF7 [5], with A549 [6], with A549 [8] and with A549 [9] was inactive. In addition, the outcome in the experiment on MCF7 [10], in the experiment on MCF7 [11], in the experiment on MCF7 [12], in the experiment on A549 [13] and in the experiment with MCF7 [15] was inactive. The Activity result with A549 [1] and with MCF7 [2] was “Dose-dependent effect” in each case. Also, the IC50 in the experiment on A549 [1] turned out to be 18 µM; in the experiment with MCF7 [2], 19 µM. For the same compound, the outcome in the experiment on MCF7 [7] and in the experiment on MCF7 [14] was Active.
For `O=C1Nc2ccccc2[C@]12N[C@H](c1ccccc1)[C@H](c1ccccc1)[C@@]21CCc2c([nH]c3ccccc23)C1=O`, the result in the experiment with MCF7 [3], with A549 [4], in the experiment on MCF7 [5], in the experiment on A549 [6], with A549 [8] and in the experiment with A549 [9] was inactive. Further, the outcome with MCF7 [10], in the experiment with MCF7 [11], with MCF7 [12], in the experiment with A549 [13] and with MCF7 [15] was inactive. The Activity result with A549 [1] and in the experiment on MCF7 [2] was “Dose-dependent effect” in each case. In addition, the figures for the IC50 in the experiment on A549 [1] and in the experiment on MCF7 [2] were 17 µM and 15 µM, respectively. For the same compound, the outcome in the experiment on MCF7 [14] was Active.
Turning to `COc1ccc([C@H]2[C@@H](c3ccccc3)N[C@@]3(C(=O)Nc4ccccc43)[C@]23CCc2c([nH]c4ccc(C)cc24)C3=O)cc1`, the outcome with MCF7 [3], with A549 [4], with MCF7 [5], in the experiment on A549 [6], in the experiment on A549 [8] and in the experiment with A549 [9] was inactive. The result in the experiment with MCF7 [10], in the experiment on MCF7 [11], with MCF7 [12], in the experiment with A549 [13] and with MCF7 [15] was inactive. The Activity result with A549 [1] and in the experiment with MCF7 [2] was “Dose-dependent effect” each time. Besides, the IC50 is 20 µM with A549 [1] and 18 µM in the experiment on MCF7 [2]. Besides, the outcome with MCF7 [7] and in the experiment on MCF7 [14] was Active.
In the case of `Cc1ccc2[nH]c3c(c2c1)CC[C@]1(C3=O)[C@@H](c2cccs2)[C@@H](c2ccccc2)N[C@@]12C(=O)Nc1ccccc12`, the Activity entry in the experiment on MCF7 [3], in the experiment with A549 [1], in the experiment on A549 [6], in the experiment on MCF7 [2], with A549 [8] and in the experiment on A549 [9] was “Dose-dependent effect” in each case. For the same compound, the Activity entry in the experiment on MCF7 [12] and with MCF7 [15] was “Dose-dependent effect” throughout. For the same compound, the result in the experiment on A549 [4], with MCF7 [5], in the experiment on MCF7 [10], in the experiment with MCF7 [11], in the experiment with A549 [13] and in the experiment on MCF7 [14] was Active. Moreover, the values for the IC50 in the experiment with A549 [1] and in the experiment on MCF7 [2] were 15 µM and 14 µM, respectively.
With `Cc1ccc2[nH]c3c(c2c1)CC[C@]1(C3=O)[C@@H](c2ccccc2)[C@@H](c2ccccc2)N[C@@]12C(=O)Nc1ccccc12`, the outcome in the experiment on MCF7 [3], in the experiment with A549 [4], in the experiment on MCF7 [5], with A549 [6], with A549 [8] and in the experiment with A549 [9] was inactive. The outcome with MCF7 [10], with MCF7 [11], with MCF7 [12], in the experiment on A549 [13] and with MCF7 [15] was inactive. Further, the Activity result with A549 [1] and in the experiment on MCF7 [2] was “Dose-dependent effect” throughout. The IC50 in the experiment on A549 [1] stood at 18 µM; in the experiment with MCF7 [2], 19 µM. Further, the outcome with MCF7 [7] and in the experiment on MCF7 [14] was Active.
Consider `O=C1Nc2ccccc2[C@]12N[C@H](c1ccccc1)[C@H](c1cccs1)[C@@]21CCc2c([nH]c3ccccc23)C1=O`, for which the outcome with MCF7 [3], in the experiment with MCF7 [5], in the experiment on A549 [6], with A549 [8], in the experiment on A549 [9] and with MCF7 [10] was inactive. Besides, the result in the experiment with MCF7 [11], in the experiment on MCF7 [12], in the experiment with A549 [13] and with MCF7 [15] was inactive. Moreover, the outcome in the experiment with A549 [4] and in the experiment on MCF7 [14] was Active. The Activity result in the experiment on A549 [1] and in the experiment on MCF7 [2] was “Dose-dependent effect” throughout. Further, the values for the IC50 with A549 [1] and in the experiment with MCF7 [2] were 16 µM and 15 µM, respectively.

The values above are taken from ChEMBL document CHEMBL4138211, “Regio- and stereoselective synthesis of dispirooxindole-pyrrolocarbazole hybrids via 1,3-dipolar cycloaddition reactions: Cytotoxic activity and SAR studies” (Eur J Med Chem, 2018).
